MPTP inh: inhibitors of mitochondrial permeability transition pore. inhibition, % at 10 µM. isolated mouse mitochondria, Ca2+ swelling absorbance, 30 min. 360,000 tested, 1.4% active. AID 602449;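 active means inhibition of 50% or more, scaled per plate between neutral and stimulator controls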;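 further: 0% = DMSO wells given calcium and 100% = 1 mM EGTA wells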
TAAR1 antagonist: antagonists of human TAAR1. Q96RJ0. CHO RD-HGA16 TAAR1, Fluo-8 calcium fluorescence, antagonist. inhibition, % at 3 µM. 360,000 tested, 1.5% active;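 active means inhibition above a per-plate cutoff, the mean inhibition of test compounds on that plate plus 3 SD, cut at about 49% in these data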;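 further: 0% = DMSO plus EC80 beta-PEA response and 100% = DMSO alone without agonist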
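Test system: RD-HGA16 CHO cells with stable hTAAR1 and Gα16 / Probe or stimulus: EC80 β-phenethylamine stimulus / Times: seeding 17-24 h prior, 75-min 37 °C, 30-min RT dye loading / Detection: Fluo-8 calcium-sensitive fluorescence / Read-out basis: % inhibition scaled between DMSO and EC80 PEA controls / Repeats: singlicate, one well per test compound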
DAGLB inh: blocks human DAGLB lipase activity; 340,000 tested, 0.059% active; HEK293T DAGLB membrane lysate, EnzChek fluorogenic substrate; Q8NCG7; AID 504411; inhibition, % at 5.17 µM; in the data active means inhibition above about 34%;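 further: 0% = enzyme with vehicle and 100% = wells lacking enzyme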
TAAR1 agonist: agonists of human TAAR1; Q96RJ0; CHO RD-HGA16 TAAR1, Fluo-8 calcium fluorescence; vehicle wells 0%, saturating PEA agonist 100%; activation, % at 3 µM; 360,000 tested, 0.99% active;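 active means activation above the mean activation of all test compounds in the run plus 3 SD, cut at about 38% in these data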
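Test system: RD-HGA16 (CHO) cells co-expressing Gα16 and hTAAR1; dosing: one-point dosing at 3 µM (nominal); timing: 17-24 h seeding, 75 min 37 °C dye, 30 min RT; signal: kinetic Fluo-8 calcium fluorescence; read-out basis: % activation relative to PEA EC100 response; controls: DMSO and PEA EC100; replicates: n 1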
GPR7 antag: antagonists of human GPR7 (neuropeptides B/W receptor 1); P48145; GPR7-expressing cells, fluorescence antagonist assay; inhibition, % at 4.4 µM; 290,000 tested, 1.1% active; in the data active means inhibition above about 16%, passing the limit was not always enough;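 further: cells stimulated with the agonist NPW; 0% = agonist with vehicle and 100% = vehicle without agonist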
Target sequence (P48145 whole entry, looked up): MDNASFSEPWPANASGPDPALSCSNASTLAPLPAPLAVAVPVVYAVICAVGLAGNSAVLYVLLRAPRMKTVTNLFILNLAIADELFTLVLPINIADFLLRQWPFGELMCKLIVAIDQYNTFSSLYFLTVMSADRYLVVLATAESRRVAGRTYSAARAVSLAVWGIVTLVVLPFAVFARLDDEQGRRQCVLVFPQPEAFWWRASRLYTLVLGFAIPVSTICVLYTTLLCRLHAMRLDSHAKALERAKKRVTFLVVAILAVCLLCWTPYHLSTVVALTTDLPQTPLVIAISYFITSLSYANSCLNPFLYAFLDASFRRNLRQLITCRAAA
An asterisk follows results filed as active; x = no result shown. Shown are actives, neighbours in structure and some others; about 4% of the full set was active somewhere.

SMILES	MPTP inh	TAAR1 antagonist	DAGLB inh	TAAR1 agonist	GPR7 antag
Cc1ccccc1NC(=S)N(Cc1cccs1)C1CCCCC1	0.1	-2.7	-2.4	-0.7	-22.4
COc1ccc(CNCCNC(=O)c2nonc2N)cc1OC	-0.5	1.4	-1.8	15.0	-11.1
C[C@H](CO)N1C[C@H](C)[C@@H](CN(C)Cc2ccc(C(=O)O)cc2)Oc2ncc(-c3ccc(C(=O)N(C)C)cc3)cc2C1=O	-0.5	9.2	2.6	0.3	x
CCOC(=O)C1=C(N)N2C(=O)C(C)SC2=C(C(=O)OC)C1c1ccccc1OC (centres undefined)	2.1	13.6	-2.3	37.5*	-5.5
CC(C)Cn1c(N)c(C(=O)COC(=O)c2cc(F)cc(F)c2)c(=O)n(C)c1=O	0.6	-7.0	2.6	10.5	18.1*
COc1ccc(C2/C=C\CN(S(=O)(=O)c3cccc4cccnc34)CC(=O)N2Cc2ccc(F)cc2)cc1 (centres undefined)	-0.3	50.0*	-0.2	12.6	x
COC(=O)c1nc(-c2ccc(C)cc2)[nH]c1C(C)(C)C	0.4	-25.7	x	-1.8	x
CCc1nc(SCC(=O)c2c[nH]c3ccccc23)n[nH]1	-1.3	11.7	1.5	4.6	-11.2
Cc1ccc(NC(=O)COc2ccccc2)cc1S(=O)(=O)N1CCCCCC1	-0.3	37.0	-4.7	3.9	x
CCc1cc2c(N3CCN(c4ccccc4)CC3)ncnc2s1	19.0	66.0*	-9.5	8.1	4.3
C[C@H](NC(=O)c1nc[nH]c1C(=O)NCCCCCNC(=O)OC(C)(C)C)C(=O)OCc1ccccc1	4.1	76.3*	1.6	13.8	-8.4
Cc1cc(/C=N/NC(=O)c2cc3ccccc3o2)c(C)n1C	-1.3	53.7*	4.9	10.8	8.5
COC(=O)[C@@H](N[C@H](/C=C/c1ccccc1)[C@@H](O)Cc1ccccc1)C(C)C	x	-3.5	x	-2.6	x
NC(N)=N/N=C/c1cccc(Cl)c1Cl	4.8	17.3	3.2	42.1*	4.1
CN(C)S(=O)(=O)c1cccc(C(=O)OCC(=O)Nc2sccc2C(N)=O)c1	4.4	74.8*	0.9	41.4*	1.4
CCN(CC)C(C)C(=O)Nc1c2c(cc3c1CCC3)CCC2 (centres undefined)	1.4	-18.5	-3.7	-1.0	3.8
COC(=O)c1cc2c(c3c4ccccc4n(S(=O)(=O)c4cccc(C)c4)c13)C(=O)N(C)C2	x	-10.8	x	-1.8	x
O=C(Nc1ccccc1)N(O)c1ccc(Cl)cc1	-21.0	4.0	-2.7	38.5*	-6.8
COc1ccc(C2c3[nH]c4ccccc4c3C[C@H]3C(=O)N(c4ccccc4C(=O)N4CCC(C(=O)O)CC4)C(=O)N23)cc1 (some centres undefined)	-0.7	-19.1	1.1	3.8	-2.5
CC(=O)Nc1cccc(-c2cc(NC(C)=O)c3ncc(-c4ccc(C(C)=O)cc4)n3c2)c1	-0.8	37.6	x	15.7	x
CC(C)(C)c1ccc(Cn2c(=O)cnc3ccccc32)cc1	12.7	-9.8	-5.3	-1.1	13.0
Cc1ccc(NS(=O)(=O)c2ccc(C(=O)OCC(=O)N3CCCCC3)cc2)cc1	0.0	41.5	-2.2	40.7*	x
C=CC[C@@H](CC(=O)N[C@H](CO)Cc1ccccc1)C(=O)N[C@@H](COC(=O)[C@H](CC=C)CC(=O)OC(C)(C)C)Cc1ccccc1	-0.8	50.3*	-1.4	13.1	x
c1ccc(Nc2nc(NCC3CCCO3)c3ccccc3n2)cc1 (centres undefined)	10.5	2.8	1.3	51.6*	16.1
Cc1nc2ccc(C(=O)N(C)Cc3ccccc3)cn2c1N(C)C(=O)CCc1ccccc1	7.1	-26.4	x	1.6	x
SMILES	MPTP inh	TAAR1 antagonist	DAGLB inh	TAAR1 agonist	GPR7 antag
O=C(COc1ccc([N+](=O)[O-])cc1)Nc1ccc(S(=O)(=O)N2CCOCC2)cc1	1.2	-7.5	-0.1	47.1*	19.9
Cc1cc2nc3c(=O)n(CCc4ccccc4)c(=O)[nH]c3nc2cc1N	0.7	42.9	-124.4	39.3*	-0.8
CC(=O)Nc1cc(-c2cccc(F)c2)cn2c(-c3ccc(F)cc3)cnc12	0.0	55.7*	x	4.7	x
COC(=O)C1=C(C)N(C)C(=NCc2ccc(OC)cc2)NC1c1ccccc1 (centres undefined)	x	-10.9	x	1.2	x
CCOC(=O)c1ccc(S(=O)(=O)Nc2ccccc2-c2nnn(CC)n2)cc1	35.5	52.9*	-11.6	4.2	0.1
COc1cc(CCN(C(=O)c2cc3ccccc3[nH]2)C(C)c2nc3ccccc3[nH]2)cc(OC)c1 (centres undefined)	0.0	64.7*	x	2.1	x
